Compound activity as filed in PubChem BioAssay.
TRPC4 agonist: opens the mouse TRPC4 cation channel; HEK293 TRPC4beta/mu-opioid, Fluo4 calcium fluorescence; active compounds read high; B-score at 10 µM; actives 0.49% (n = 310,000);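 active = B-score above 5 SD of library B-scores, and initial fluorescence ratio not above library mean plus 5 SD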;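 also: positive B-score marks a calcium rise read as TRPC4 activation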
Target sequence (Q9QUQ5 whole entry, looked up): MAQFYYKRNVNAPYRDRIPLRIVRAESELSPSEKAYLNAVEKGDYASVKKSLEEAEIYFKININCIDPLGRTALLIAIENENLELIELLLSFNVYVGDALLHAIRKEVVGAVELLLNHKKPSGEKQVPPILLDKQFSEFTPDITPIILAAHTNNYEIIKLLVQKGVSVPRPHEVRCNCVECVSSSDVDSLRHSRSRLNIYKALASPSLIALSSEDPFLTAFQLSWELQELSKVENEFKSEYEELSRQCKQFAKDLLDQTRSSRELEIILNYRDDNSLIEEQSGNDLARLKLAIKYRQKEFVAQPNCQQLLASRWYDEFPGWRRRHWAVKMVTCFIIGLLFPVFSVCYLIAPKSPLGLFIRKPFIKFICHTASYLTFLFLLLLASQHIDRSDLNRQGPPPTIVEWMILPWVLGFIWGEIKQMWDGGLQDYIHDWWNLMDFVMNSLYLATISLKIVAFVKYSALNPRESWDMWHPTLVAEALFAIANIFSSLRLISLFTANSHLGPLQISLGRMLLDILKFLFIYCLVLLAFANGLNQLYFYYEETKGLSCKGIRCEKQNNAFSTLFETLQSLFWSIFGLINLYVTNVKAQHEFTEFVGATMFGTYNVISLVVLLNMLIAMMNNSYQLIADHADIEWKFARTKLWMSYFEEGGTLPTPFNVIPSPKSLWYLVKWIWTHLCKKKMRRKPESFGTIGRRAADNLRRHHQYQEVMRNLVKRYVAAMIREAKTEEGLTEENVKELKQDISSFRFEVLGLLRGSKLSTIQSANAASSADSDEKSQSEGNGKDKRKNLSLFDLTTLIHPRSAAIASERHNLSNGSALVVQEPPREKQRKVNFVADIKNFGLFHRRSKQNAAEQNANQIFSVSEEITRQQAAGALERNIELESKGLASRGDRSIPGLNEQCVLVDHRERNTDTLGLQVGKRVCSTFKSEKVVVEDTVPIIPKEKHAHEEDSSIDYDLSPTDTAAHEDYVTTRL
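Assay system – TRPC4beta and mu-opioid receptor HEK293 stable cells · Measured by – Fluo4 fluorescence, kinetic · Schedule – dye loading 45 min room temperature, 110 s kinetic read · Read-out – B-scored integrated calcium fluorescence ratio · Controls – buffer and maximal DAMGO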
TRPC4 PAM: allosteric potentiators of mouse TRPC4 channel; HEK293 TRPC4beta/mu-opioid, DAMGO EC20, Fluo-4 Ca2+ flux; active compounds read high; B-score at 10 µM; actives 0.42% (n = 310,000); AID 2227;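 active = B-score of calcium response area above 5 SD of library B-scores, with initial fluorescence ratio within 5 SD of library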;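 also: B-score of integrated fluorescence ratio over time as area under calcium response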
TRPC6 activator: mouse TRPC6 channel activation; HEK293-TRPC6 membrane potential dye fluorescence; active compounds read high; B-score at 10 µM; actives 0.13% (n = 310,000);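 active = B-score of the integrated fluorescence ratio above library mean plus 3 SD, and starting fluorescence ratio within library mean plus 5 SD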;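 also: higher score means more depolarization so channel activation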
TRPC4 inh: blocks the mouse TRPC4 cation channel; Q9QUQ5; HEK293 TRPC4beta/mu-opioid, DAMGO-evoked Fluo4 calcium flux; active compounds read low; B-score at 10 µM; actives 0.39% (n = 300,000); AID 2247;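 active = B-score over 3 SD under the library average, no early fluorescence shift, positive overall ratio signal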
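Material: HEK293 cells with stable TRPC4beta plus mu-opioid receptor expression / Probe or stimulus: DAMGO in two steps, submaximal then maximal / Compound: single concentration per test compound / Technique: kinetic Fluo4 fluorescence imaging of calcium influx / Read-out: per-well B score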
TRPC6 inhibitor: blocks the mouse TRPC6 cation channel. Q61143. HEK293-TRPC6, membrane potential dye, ACh-evoked depolarization; active compounds read low. B-score at 10 µM. actives 1.1% (n = 310,000). AID 2553;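 active = B-score under library mean minus 3 SD, initial fluorescence not abnormally high, positive integrated signal ratio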;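 also: B-score derived from integrated fluorescence ratio over the kinetic read; more negative B-score means stronger inhibition of depolarization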
TRPC4 sel inh 2: mouse TRPC4 off-target activity of TRPC6 inhibitors, second screen; shares compounds with TRPC6 inhibitor; HEK293 TRPC4/MOR, membrane potential dye fluorescence; channel activated by saturating DAMGO dose; inhibition, % at 10 µM; actives 42% (n = 920);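 active = compounds whose fluorescence signal differed from control wells by over 3 SD, either direction, in both duplicate plates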
TRPC4 spec: tests whether TRPC6 inhibitors also affect mouse TRPC4; HEK293 TRPC4/mu-opioid, membrane potential fluorescence; AID 2777; activity change, negative = inhibition, % at 10 µM; shares compounds with TRPC6 inhibitor; actives 61% (n = 920);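 active = rise or fall in signal beyond 3 SD of buffer-only wells in both replicate plates, either sign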;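 also: integrated kinetic ratio of fluorescence range over baseline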
HEK293 MPD ctr 2-1: second counter-screen for TRPC6 inhibitors: parental HEK293 cells | shares compounds with TRPC6 inhibitor | parental HEK293 membrane potential dye fluorescence; maximal acetylcholine challenge after compound addition | signal change vs control, % at 10 µM | actives 31% (n = 920);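 active = membrane potential signal moving either way by over 3 SD of the maximum-effect control, in both duplicate plates, meaning non-specific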
HEK293 MPD ctr-1: parental HEK293 nonspecific activity of TRPC6 inhibitors | parental HEK293 membrane potential dye fluorescence | shares compounds with TRPC6 inhibitor | membrane potential signal change, % at 10 µM | actives 60% (n = 920);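 active = membrane potential signal shifting up or down by more than 3 SD of buffer-only wells, on both duplicate plates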
HEK293 MPD ctr-2: checks TRPC6 modulator effects in parental HEK293 cells. AID 488924. shares compounds with TRPC6 inhibitor. actives 51% (n = 2,400). membrane potential signal change, % at 10 µM. membrane potential dye fluorescence;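 active = membrane potential signal moves up or down beyond 5 SD from buffer-only wells, on both duplicate plates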
HEK293 MPD ctr 2-2: second counter-screen for TRPC6 modulators: effect in parental HEK293 cells. AID 488926. shares compounds with TRPC6 inhibitor. actives 14% (n = 2,400). inhibition, % at 10 µM. membrane potential dye fluorescence; after compound, maximal acetylcholine stimulation;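 active = membrane potential signal drops by more than 5 SD from the mean control signal, in both duplicate plates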;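 also: plate controls were acetylcholine ECmax control wells for no effect and buffer only wells for full effect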
TRPC4/MOR mod: selectivity of TRPC6 modulators against mouse TRPC4 | percent change from control (negative = decrease, positive = increase), % at 10 µM | shares compounds with TRPC6 inhibitor | HEK293 TRPC4/mu-opioid, membrane potential fluorescence | AID 488927 | actives 69% (n = 2,400);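 active = membrane potential signal moved up or down beyond 5 SD of buffer control wells, in both duplicate plates, actives on both sides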;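 also: plate controls were assay buffer wells for no effect and DAMGO maximal-effect wells for full effect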
TRPC4/MOR inh 2: second check of whether TRPC6 modulators also affect mouse TRPC4 | shares compounds with TRPC6 inhibitor | AID 488928 | HEK293 TRPC4/mu-opioid, membrane potential dye fluorescence; stimulated with maximal-effect DAMGO | actives 55% (n = 2,400) | inhibition, % at 10 µM;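 active = drop in membrane potential signal beyond 5 SD of the control wells in both duplicate plates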;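 also: TRPC4 counter screen for TRPC6 hits run under conditions tuned for TRPC6 not TRPC4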
TRPC6 inh conf: mouse TRPC6 inhibitor confirmation | HEK293-TRPC6, membrane potential dye, ACh-evoked depolarization | inhibition, % at 10 µM | shares compounds with TRPC6 inhibitor | actives 43% (n = 3,300);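 active = fluorescence ratio falls more than 5 SD below the full-stimulation control mean, in both duplicate runs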;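 also: integrated fluorescence ratio of peak minus minimum over baseline after agonist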
TRPC6 act confirm: confirmation of mouse TRPC6 activators. shares compounds with TRPC6 inhibitor. HEK293-TRPC6 membrane potential dye fluorescence, FDSS. activation, % at 10 µM. actives 11% (n = 2,800);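 active = ratio signal rise beyond 5 SD above unstimulated control wells' mean, seen in both duplicate runs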;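 also: plate controls were buffer EC0 wells for no effect and acetylcholine ECmax response for full effect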
The depositor's hits bear a star; i = inactive; · = no result shown. This is a sample that favours compounds with a hit; in the whole collection about 2.3% have one here.

SMILES	TRPC4 agonist	TRPC4 PAM	TRPC6 activator	TRPC4 inh	TRPC6 inhibitor	HEK293 MPD ctr-2	HEK293 MPD ctr 2-2	TRPC4/MOR mod	TRPC4/MOR inh 2	TRPC6 inh conf	TRPC6 act confirm	others
CCOC(=O)CC1C(=O)NCCN1C(=O)c1ccc(Cl)cc1Cl (stereo not drawn)	i	i	i	i	i	·	·	·	·	·	·
CC(=O)Nc1ccc(OCc2nnc(-c3ccc(Cl)cc3)o2)cc1	i	i	i	i	-6.32*	i	i	i	i	i	i
COc1ccc(C2c3c(ncn(CCN4CCOCC4)c3=N)Oc3ccc4ccccc4c32)cc1OC (stereo not drawn)	i	i	i	i	-5.13*	204.0%*	i	34.0%*	40.0%*	i	·
COc1ccc(C)cc1NC(=O)CN1C(=O)COc2ccc(S(=O)(=O)N3CCOCC3)cc21	i	i	i	i	i	·	·	·	·	·	·
C=CCn1c(=N)c(C(=O)NCCCOC)cc2c(=O)n3ccccc3nc21	i	i	i	i	i	·	·	·	·	·	·
CC(=O)c1ccc(Nc2cc(C)nc3ccccc23)cc1	i	i	i	i	-6.89*	102.0%*	144.5%*	i	63.0%*	84.5%*	i
Cc1cccn2c(=O)c3cc(C(N)=S)c(=N)n(CCCOC(C)C)c3nc12	i	i	i	i	-7.27*	·	·	·	·	i	i	TRPC4 sel inh 2=i;TRPC4 spec=-19.2%*;HEK293 MPD ctr 2-1=i;HEK293 MPD ctr-1=-408.5%*
CCC(C)(C)n1nnnc1C(c1ccc2ncccc2c1)N1CCCC(C)C1 (stereo not drawn)	i	i	i	i	-7.22*	·	·	·	·	i	·	TRPC4 sel inh 2=i;TRPC4 spec=27.2%*;HEK293 MPD ctr 2-1=i;HEK293 MPD ctr-1=15.7%*
O=C(COc1ccccc1)N1c2ccccc2Sc2ccccc21	i	i	i	i	i	·	·	·	·	·	·
CCN(CC)CC(=O)Nc1ccc(-c2ccc(NC(=O)CN(CC)CC)c(OC)c2)cc1OC	i	i	i	i	i	·	·	·	·	·	·
CC1CC(=O)N(CC(=O)Nc2ccc(F)cc2F)c2ccccc2S1(=O)=O (stereo not drawn)	i	i	i	i	i	·	·	·	·	·	·
OC(C#CCN1CCCC1)c1ccccc1 (stereo not drawn)	i	i	i	i	i	·	·	·	·	·	·
CCOc1ccc(N(C)S(=O)(=O)c2ccc3[nH]cc(C(=O)NCC(OC)OC)c(=O)c3c2)cc1	i	i	i	i	-5.49*	i	i	i	i	i	i
COC(=O)CSc1nc2cc(OC)ccc2n1C	i	i	i	i	i	·	·	·	·	·	·
CC(C)Cn1c(=O)c(C(=O)Nc2ccncc2)c(O)c2ccccc21	i	i	i	i	-11.7*	·	·	·	·	83.7%*	i	TRPC4 sel inh 2=i;TRPC4 spec=-14.8%*;HEK293 MPD ctr 2-1=-83.5%*;HEK293 MPD ctr-1=i
